From ChEMBL document CHEMBL1795208 (J Med Chem, 2011)

Columns and labels:
Assay type in all cases: functional, cell-based
[1] = test system: SK-BR-3; assay: Antiproliferative activity against human SKBR3 cells expressing HER2 after 72 hrs by MTS/PMS assay; details: SK-BR-3, 72 h
Summary of the method: (§1)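 Cells kept in Advanced DMEM/F12 (1:1) with non-essential amino acids, 2 mM L-glutamine, penicillin, streptomycin and 10% FBS at 37 °C, 5% CO2. Seeded at 2000/well, attached overnight. Compound added in DMSO across a concentration range (1% DMSO final) for 72 h. Viable cells read by MTS/PMS and normalized to 1% DMSO controls (100%). IC50 taken from separate triplicate experiments.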

[2] = test system: MCF7; assay: Antiproliferative activity against human MCF7 cells expressing estrogen receptor after 72 hrs by MTS/PMS assay; details: MCF7, 72 h; summary of the method: as §1
[3] = Antiproliferative activity against human androgen-dependent LNCaP-LN3 cells after 72 hrs by MTS/PMS assay; details: LNCaP-LN3, 72 h; summary of the method: as §1
[4] = Antiproliferative activity against human androgen-independent PC3MM2 cells after 72 hrs by MTS/PMS assay; details: PC3MM2, 72 h; summary of the method: as §1
[5] = test system: B16-F10; assay: Antiproliferative activity against mouse B16F10 cells after 72 hrs by MTS/PMS assay; details: B16-F10, 72 h; summary of the method: as §1
[6] = test system: SK-MEL-28; assay: Antiproliferative activity against human SK-MEL-28 cells after 72 hrs by MTS/PMS assay; details: SK-MEL-28, 72 h; summary of the method: as §1
[7] = Antiproliferative activity against human MDA1986 cells after 72 hrs by MTS/PMS assay; details: MDA1986, 72 h; summary of the method: as §1
[8] = Antiproliferative activity against human JMAR cells after 72 hrs by MTS/PMS assay; summary of the method: as §1

| Structure (SMILES) | IC50 [1] | IC50 [2] | IC50 [5] | IC50 [6] | IC50 [3] | IC50 [4] | IC50 [7] | IC50 [8] |
| --- | --- | --- | --- | --- | --- | --- | --- | --- |
| COc1cccc(-c2cc(C(=O)Nc3cc4cc(OC)c(O)c(C)c4oc3=O)ccc2OC)c1 | 3.23 µM | 11.7 µM | 5.77 µM | 12.4 µM | 15.8 µM | 11.2 µM | 6.7 µM | 24.6 µM |
| COc1cccc(-c2cc(C(=O)Nc3cc4ccc(OC5C=CCN(C)C5)c(C)c4oc3=O)ccc2OC)c1 (configuration not stated) | 2.92 µM | 5.29 µM | 6.4 µM | 10.8 µM | 1.22 µM | 1.73 µM | 7.7 µM | 11.4 µM |
| COc1cccc(-c2cc(C(=O)Nc3cc4ccc(O[C@H]5OCCC[C@H]5O)c(C)c4oc3=O)ccc2OC)c1 | > 100 µM | > 100 µM | 10.4 µM | 19.6 µM | 7.34 µM | – | 18.8 µM | 3.6 µM |
| COc1cccc(-c2cc(C(=O)Nc3cc4ccc(O[C@@H]5OCCC[C@@H](O)[C@H]5O)c(C)c4oc3=O)ccc2OC)c1 | 2.38 µM | > 100 µM | > 50 µM | 18.5 µM | > 100 µM | – | 22.9 µM | 7.4 µM |
| COc1cccc(-c2cc(C(=O)Nc3cc4ccc(O[C@H]5OCC[C@@H](O)[C@H]5O)c(C)c4oc3=O)ccc2OC)c1 | 6.71 µM | 42.6 µM | 8.56 µM | 15.8 µM | 1.2 µM | 12.9 µM | 3.7 µM | 6.14 µM |
| COc1cccc(-c2cc(C(=O)Nc3cc4ccc(OC5CNC[C@@H](O)[C@H]5O)c(OC)c4oc3=O)ccc2OC)c1 (some centres not stated) | 8.98 µM | 10.2 µM | 11.8 µM | 11.4 µM | 12.2 µM | 14.4 µM | 21.7 µM | 11.6 µM |
| COc1cccc(-c2cc(C(=O)Nc3cc4cc(OC)c(OC5C=CCN(C)C5)c(C)c4oc3=O)ccc2OC)c1 (configuration not stated) | 1.96 µM | 5.27 µM | 6.14 µM | 31.5 µM | 4.49 µM | 3.87 µM | 16.4 µM | 18.4 µM |
| COc1cccc(-c2cc(C(=O)Nc3cc4ccc(OC5CCCNC5)c(OC)c4oc3=O)ccc2OC)c1 (configuration not stated) | 2.61 µM | 3.29 µM | 0.64 µM | 14.7 µM | 12.7 µM | 10.4 µM | 12.8 µM | 12.7 µM |
| COc1cccc(-c2cc(C(=O)Nc3cc4ccc(OC5CN(C)C[C@@H](O)[C@H]5O)c(OC)c4oc3=O)ccc2OC)c1 (some centres not stated) | 6.64 µM | 11 µM | 6.58 µM | 5.9 µM | 1.5 µM | 3.52 µM | 5.9 µM | 6.7 µM |
| COc1cccc(-c2cc(C(=O)Nc3cc4ccc(OC5C=CCCC5)c(C)c4oc3=O)ccc2OC)c1 (configuration not stated) | – | – | > 50 µM | 18.6 µM | – | – | 22.4 µM | 7.5 µM |
| COc1cccc(-c2cc(C(=O)Nc3cc4ccc(OC5CNC[C@@H](O)[C@H]5O)c(C)c4oc3=O)ccc2OC)c1 (some centres not stated) | 2.91 µM | 2.07 µM | 2.8 µM | 6.14 µM | 4.9 µM | 6.33 µM | 5.6 µM | 5.89 µM |
| COc1cccc(-c2cc(C(=O)Nc3cc4cc(OC)c(OC5CCCN(C(C)=O)C5)c(C)c4oc3=O)ccc2OC)c1 (configuration not stated) | – | – | 23.9 µM | 29.4 µM | – | – | 36.4 µM | 32.8 µM |
| COc1cccc(-c2cc(C(=O)Nc3cc4ccc(OC5C=CCC(C)C5)c(C)c4oc3=O)ccc2OC)c1 (configuration not stated) | – | – | > 50 µM | 20.6 µM | – | – | 21.8 µM | 24.9 µM |
| COc1cccc(-c2cc(C(=O)Nc3cc4ccc(O[C@@H]5OC[C@@H](O)[C@H]5O)c(C)c4oc3=O)ccc2OC)c1 | 12.5 µM | 37.2 µM | 4.55 µM | 5.74 µM | 3.65 µM | – | 1.94 µM | 12.6 µM |
| COc1cccc(-c2cc(C(=O)Nc3cc4cc(OC)c(O[C@@H]5C[C@H](O)CCO5)c(C)c4oc3=O)ccc2OC)c1 | 1.37 µM | > 100 µM | – | – | 3.27 µM | 2.35 µM | – | – |
| COc1cccc(-c2cc(C(=O)Nc3cc4ccc(O)c(OC)c4oc3=O)ccc2OC)c1 | > 100 µM | 5.32 µM | – | – | 6.18 µM | > 100 µM | – | – |
| COc1cccc(-c2cc(C(=O)Nc3cc4ccc(O[C@H]5C[C@H](O)CCO5)c(C)c4oc3=O)ccc2OC)c1 | > 100 µM | > 100 µM | – | – | 3.11 µM | > 100 µM | – | – |
| COc1cccc(-c2cc(C(=O)Nc3cc4ccc(OC(=O)N(C)C)c(C)c4oc3=O)ccc2OC)c1 | 39.9 µM | 74.4 µM | – | – | 5.4 µM | > 100 µM | – | – |
| Cc1c(OC2CCN(C)CC2)ccc2cc(NC(=O)c3cc4ccccc4[nH]3)c(=O)oc12 | 0.48 µM | 0.57 µM | – | – | 11.8 µM | 11.4 µM | – | – |
| CNC(=O)Oc1ccc2cc(NC(=O)c3ccc(OC)c(-c4cccc(OC)c4)c3)c(=O)oc2c1C | 2.4 µM | 1.72 µM | – | – | 3.75 µM | 5.22 µM | – | – |
| COc1cccc(-c2cc(C(=O)Nc3cc4cc(OC)c(OC(=O)N(C)C)c(C)c4oc3=O)ccc2OC)c1 | 6.17 µM | 34.4 µM | – | – | 12.8 µM | 4.04 µM | – | – |
| COc1cccc(-c2cc(C(=O)Nc3cc4ccc(OP(=O)(OC)OC)c(OC)c4oc3=O)ccc2OC)c1 | 18.1 µM | > 100 µM | – | – | 6.58 µM | 11.5 µM | – | – |

Further lines, with some results ahead:

| IC50 [1] | IC50 [2] | IC50 [5] | IC50 [6] | Structure (SMILES) | IC50 [3] | IC50 [4] | IC50 [7] | IC50 [8] |
| --- | --- | --- | --- | --- | --- | --- | --- | --- |
| 0.98 µM | 1.4 µM | 2.3 µM | 2.14 µM | COc1cccc(-c2cc(C(=O)Nc3cc4ccc(OC(C)=O)c(C)c4oc3=O)ccc2OC)c1 | 1.5 µM | 2.85 µM | 1.67 µM | 12.6 µM |
| 1.19 µM | 1.79 µM | 36.7 µM | 3.74 µM | COc1cccc(-c2cc(C(=O)Nc3cc4cc(OC)c(OC5CCN(C)CC5)c(C)c4oc3=O)ccc2OC)c1 | 4.17 µM | 2.84 µM | 1.54 µM | 1.84 µM |
| 7.57 µM | 11.7 µM | 1.3 µM | 6.41 µM | COc1cccc(-c2cc(C(=O)Nc3cc4ccc(O[C@@H]5OC[C@@H](O)[C@H]5O)c(OC)c4oc3=O)ccc2OC)c1 | 2.6 µM | 10.6 µM | 5.73 µM | 2.71 µM |
| 6.23 µM | 2.56 µM | 37.5 µM | 14.9 µM | COc1cccc(-c2cc(C(=O)Nc3cc4ccc(O[C@@H]5OCC[C@@H](O)[C@H]5O)c(C)c4oc3=O)ccc2OC)c1 | 3.59 µM | – | 13.4 µM | 2.79 µM |
| 35.2 µM | > 100 µM | 12.7 µM | 21.4 µM | COc1cccc(-c2cc(C(=O)Nc3cc4ccc(O[C@H]5C[C@H](O)CO5)c(C)c4oc3=O)ccc2OC)c1 | 3.72 µM | 10.1 µM | 6.9 µM | 24.1 µM |
| – | – | > 50 µM | 23.8 µM | COc1cccc(-c2cc(C(=O)Nc3cc4ccc(OC5C=CCC(C)(C)C5)c(C)c4oc3=O)ccc2OC)c1 (configuration not stated) | – | – | 24.4 µM | 6.7 µM |
| > 100 µM | > 100 µM | 42.7 µM | 18.4 µM | COc1cccc(-c2cc(C(=O)Nc3cc4ccc(O[C@@H]5OCC[C@H]5O)c(C)c4oc3=O)ccc2OC)c1 | – | – | 21.4 µM | 14.9 µM |
| – | – | 21.4 µM | 27.6 µM | COc1cccc(-c2cc(C(=O)Nc3cc4cc(OC)c(OC5C=CCN(C(C)=O)C5)c(C)c4oc3=O)ccc2OC)c1 (configuration not stated) | – | – | 25.1 µM | 35.1 µM |
| 7.33 µM | 8.85 µM | – | – | COc1cccc(-c2cc(C(=O)Nc3cc4ccc(OS(C)(=O)=O)c(C)c4oc3=O)ccc2OC)c1 | 20 µM | > 100 µM | – | – |
| > 50 µM | > 50 µM | – | – | COc1cccc(-c2cc(C(=O)Nc3cc4ccc(OC5C=CCN(C(C)=O)C5)c(C)c4oc3=O)ccc2OC)c1 (configuration not stated) | 0.9 µM | 3.73 µM | – | – |
| 0.57 µM | 0.56 µM | 2.03 µM | 1.35 µM | COc1cc2cc(NC(=O)c3cc4ccccc4[nH]3)c(=O)oc2c(C)c1OCCCN(C)C | – | 2.58 µM | 1.81 µM | 2.65 µM |
| 8.88 µM | 6.93 µM | – | – | COc1cccc(-c2cc(C(=O)Nc3cc4ccc(O)c(C)c4oc3=O)ccc2OC)c1 | 3.21 µM | 5.36 µM | – | – |
| > 100 µM | > 100 µM | – | – | COc1cccc(-c2cc(C(=O)Nc3cc4cc(OC)c(O[C@H]5C[C@H](O)CCO5)c(C)c4oc3=O)ccc2OC)c1 | 1.49 µM | 1.24 µM | – | – |
| 11.8 µM | 14.3 µM | – | – | COc1cccc(-c2cc(C(=O)Nc3cc4ccc(O[C@@H]5O[C@H](CO)C[C@@H](O)[C@H]5O)c(OC)c4oc3=O)ccc2OC)c1 | 6.78 µM | 17.9 µM | – | – |
| 3.6 µM | 4.32 µM | – | – | CNCCOc1ccc2cc(NC(=O)c3ccc(OC)c(-c4cccc(OC)c4)c3)c(=O)oc2c1OC | 15.2 µM | 9.12 µM | – | – |
| 0.6 µM | 0.5 µM | – | – | COc1cccc(-c2cc(C(=O)Nc3cc4ccc(OCCCN(C)C)c(C)c4oc3=O)ccc2OC)c1 | 37.5 µM | 12.8 µM | – | – |
